Measured values reported in PMC10582055 (Saudi Pharmaceutical Journal : SPJ, 2023).

What was measured:
Type in all cases: in vivo, Wistar rats
[1] = system: CYP3A2; test: Hepatic and intestinal CYP3A2 protein expression
Procedure, shortened: (§1)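 Wistar rats (n = 6/group), fasted overnight and dosed by intragastric gavage: saline for 7 days; saline for 6 days, then the drug at 25 mg/kg p.o. on day 7; the drug on day 7 given 2 h after test compound at 40 mg/kg; or test compound at 40 mg/kg for 7 days. Liver and intestine protein (BCA) was run on 10% SDS-PAGE and blotted to PVDF. Primary antibodies with β-actin overnight at 4 °C, secondary 2 h, chemiluminescence, densitometry. Mean ± SD, one-way ANOVA.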

[2] = system: BCRP/ABCG2; test: Hepatic and intestinal BCRP/ABCG2 protein expression
Procedure, shortened: as §1

[3] = system: Pgp/MDR1; test: Hepatic and intestinal Pgp/MDR1 protein expression
Procedure, shortened: as §1

[4] = Pharmacokinetics of oral DAS in rats with or without SA pretreatment; details: for k el: Kel; for MRT inf: MRT 0-inf_obs
[5] = intestine, SA 40 mg/kg alone vs normal rats
[6] = liver, SA 40 mg/kg alone vs normal rats
[7] = intestine, SA-pretreated rats + DAS vs DAS alone
[8] = liver, SA-pretreated rats + DAS vs DAS alone
[9] = Wistar, rat, plasma, po, 25 mg/kg, rats, DAS 25 mg/kg p.o. after SA 40 mg/kg p.o. pretreatment for seven days, Mean ± SD
[10] = Wistar, rat, plasma, po, 25 mg/kg, rats, DAS 25 mg/kg p.o. single dose, alone, Mean ± SD
[11] = decrease, SA 40 mg/kg + DAS 25 mg/kg vs DAS alone, rats
[12] = increase, SA 40 mg/kg + DAS 25 mg/kg vs DAS alone, rats
[13] = rats, DAS 25 mg/kg p.o. after SA 40 mg/kg p.o. pretreatment for seven days, Mean ± SD
[14] = rats, DAS 25 mg/kg p.o. single dose, alone, Mean ± SD

In the case of `COc1cc(/C=C/C(=O)O)cc(OC)c1O` [SA, Sinapic acid], the “inhibition of intestinal CYP3A2 protein expression” value [1, 5] is reported as 89.47%, the “inhibition of hepatic CYP3A2 protein expression” value [1, 6] is reported as 88.91% and the “inhibition of hepatic CYP3A2 protein expression” value ([1]; liver, SA 40 mg/kg pretreatment for seven days + DAS vs DAS administered rats) is reported as 57.11%. For the same compound, the “inhibition of intestinal BCPR/ABCG2 protein” value [2, 7] was 50.48%, the “inhibition of hepatic BCPR/ABCG2 protein” value [2, 8] was 51.44% and the “inhibition of intestinal Pgp/MDR1 protein expression” value [3, 5] was 76.93%. The “inhibition of intestinal Pgp/MDR1 protein expression” value [3, 7] was 47.43%, the “inhibition of hepatic Pgp/MDR1 protein expression” value [3, 6] was 84.93% and the “inhibition of hepatic Pgp/MDR1 protein expression” value [3, 8] was 44.06%.

With `Cc1nc(Nc2ncc(C(=O)Nc3c(C)cccc3Cl)s2)cc(N2CCN(CCO)CC2)n1` [DAS, Dasatinib] the half-life ([4]; Wistar, rat, plasma, po, 25 mg/kg) was 5.59 ± 0.2 h, the AUC(0-t) [4, 9] was 2210 ± 96.3 ng·h/mL and the AUC(0-t) [4, 10] was 1720 ± 70.6 ng·h/mL. The Cmax [4, 9] was 419 ± 18.8 ng/mL, the Cmax [4, 10] was 259 ± 9.71 ng/mL and the k el [4, 9] was 3.33e-05 s⁻¹. It also gave a k el [4, 10] of 4.44e-05 s⁻¹, an MRT inf [4, 9] of 8.2 ± 0.25 h and an MRT inf [4, 10] of 7.31 ± 0.17 h. The “% Change in Cl” value [4, 11] was 26.97%, the “% Change in Kel” value [4, 11] was 22.33% and the “% Change in Vd” value [4, 11] was 5.96%. For the same compound, the “% Change in AUC 0-t” value [4, 12] was 28.98%, the “% Change in AUMC 0-∞” value [4, 12] was 53.63% and the “% Change in Cmax” value [4, 12] was 62.02%. The “% Change in MRT 0-inf_obs” value [4, 12] was 12.08%, the “% Change in T1/2” value [4, 12] was 28.82% and the “% Change in Tmax” value [4, 12] was 100%. For the same compound, the “AUMC 0-∞” value [4, 13] was 23569.00 ± 1418.58 ng/mL*h^2, the Cl [4, 13] was 0.009 ± 0.00 (mg/kg)/(ng/mL)/h and the Tmax [4, 13] was 2.00 ± 0.00 h. For the same compound, the Vd [4, 13] was 0.070 ± 0.004 (mg/kg)/(ng/mL), the “AUMC 0-∞” value [4, 14] was 15341.83 ± 607.98 ng/mL*h^2 and the Cl [4, 14] was 0.012 ± 0.001 (mg/kg)/(ng/mL)/h. The T1/2 [4, 14] was 4.34 ± 0.11 h, the Vd [4, 14] was 0.075 ± 0.003 (mg/kg)/(ng/mL) and the “increase of intestinal CYP3A2 protein expression” value ([1]; intestine, DAS administered rats (25 mg/kg p.o.) vs normal rats) was 92.97%. For the same compound, the “increase of hepatic CYP3A2 protein expression” value ([1]; liver, DAS administered rats (25 mg/kg p.o.) vs normal rats) was 92.03%, the “induction of intestinal BCPR/ABCG2 protein expression” value ([2]; intestine, DAS per-oral administration vs normal rats) was 73.55% and the “induction of hepatic BCPR/ABCG2 protein expression” value ([2]; liver, DAS per-oral administration vs normal rats) was 75.09%. The “induction of intestinal Pgp/MDR1 protein expression” value ([3]; intestine, DAS administration vs normal rats) was 76.42% and the “induction of hepatic Pgp/MDR1 protein expression” value ([3]; liver, DAS administration vs normal rats) was 72.30%.
